According to ChEMBL document CHEMBL3808334, “Synthesis and in vitro evaluation of novel triazine analogues as anticancer agents and their interaction studies with bovine serum albumin” (Eur J Med Chem, 2016):

Tests used:
Assay type in all cases: functional
MDA-MB-468 = experiment: Growth inhibition of human MDA-MB-468 cells assessed as cell growth at 10^-4 M incubated for 48 hrs by sulforhodamine B assay; details: MDA-MB-468, 48 h, read-out: Activity
A549 [1] = experiment: Growth inhibition of human A549/ATCC cells incubated for 48 hrs by sulforhodamine B assay; details: A549, 48 h
Summary of the method: (§1)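 Five-dose assay: five concentrations from 10-fold or ½-log serial dilutions. Cells are plated at 5,000–40,000 per well according to doubling time, grown 24 h, then exposed 48 h at 37 °C, 5% CO₂. Fixed with cold 50% TCA (final addition) for 60 min at 4 °C and stained with 0.4% SRB in 1% acetic acid. Bound dye is solubilized in 10 mM Tris base and read at 515 nm. GI₅₀ is where [(Ti−Tz)/(C−Tz)]×100 = 50, with a time-zero plate as Tz.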

[2] = Growth inhibition of human HOP92 cells incubated for 48 hrs by sulforhodamine B assay; details: HOP-92, 48 h
Summary of the method: (§2)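 Cells seeded at 5,000–40,000/well according to doubling time and preincubated 24 h at 37 °C, 5% CO2. Time-zero plates were TCA-fixed. DMSO concentrate was diluted in medium with 50 µg/ml gentamicin to give five concentrations (10-fold or ½ log steps), then exposed 48 h. Cells were TCA-fixed, stained with 0.4% SRB and read at 515 nm. Percent growth was taken against time-zero and control; GI50, TGI and LC50 derived.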

A498 [3] = experiment: Growth inhibition of human A498 cells assessed as cell growth at 10^-8 M incubated for 48 hrs by sulforhodamine B assay; details: A498, 48 h, read-out: Activity; summary of the method: as §1
[4] = Growth inhibition of human HCT15 cells assessed as cell growth at 10^-7 M incubated for 48 hrs by sulforhodamine B assay; details: HCT-15, 48 h, read-out: Activity; summary of the method: as §2
[5] = Growth inhibition of human PC3 cells assessed as cell growth at 10^-5 M incubated for 48 hrs by sulforhodamine B assay; details: PC-3, 48 h, read-out: Activity
[6] = Growth inhibition of human HL-60(TB) cells assessed as cell growth at 10^-4 M incubated for 48 hrs by sulforhodamine B assay; details: HL-60, 48 h, read-out: Activity
Summary of the method: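 Cells plated at 5,000–40,000/well according to doubling time and preincubated 24 h at 37 °C, 5% CO₂, with time-zero plates TCA-fixed. Drugs were kept as DMSO concentrates at 400× the top concentration and diluted in medium with 50 µg/ml gentamicin. Five 10-fold or ½-log dilutions were run for 48 h, followed by SRB staining and A515. Percent growth = (Ti−Tz)/(C−Tz)×100, or (Ti−Tz)/Tz×100 when Ti<Tz.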

[7] = Growth inhibition of human HOP92 cells assessed as cell growth at 10^-4 M incubated for 48 hrs by sulforhodamine B assay; details: HOP-92, 48 h, read-out: Activity
NCI-H522 = experiment: Growth inhibition of human NCI-H522 cells assessed as cell growth at 10^-4 M incubated for 48 hrs by sulforhodamine B assay; details: NCI-H522, 48 h, read-out: Activity
[8] = Growth inhibition of human HCT116 cells assessed as cell growth at 10^-4 M incubated for 48 hrs by sulforhodamine B assay; details: HCT-116, 48 h, read-out: Activity; summary of the method: as §2
[9] = Growth inhibition of human SF539 cells assessed as cell growth at 10^-4 M incubated for 48 hrs by sulforhodamine B assay; details: SF-539, 48 h, read-out: Activity
SK-MEL-5 = experiment: Growth inhibition of human SK-MEL-5 cells assessed as cell growth at 10^-7 M incubated for 48 hrs by sulforhodamine B assay; details: SK-MEL-5, 48 h, read-out: Activity
A498 [10] = experiment: Growth inhibition of human A498 cells assessed as cell growth at 10 uM incubated for 48 hrs by sulforhodamine B assay; details: A498, 48 h, read-out: Activity
Summary of the method: (§3)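 One-dose screen at 10 µM final. Cells are plated at 5,000–40,000 per well according to doubling time and preincubated 24 h at 37 °C, 5% CO₂. Compound (DMSO stock diluted in medium with 50 µg/ml gentamicin) is then added for 48 h. Growth percent is read by sulforhodamine B staining, absorbance at 515 nm.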

SR = experiment: Growth inhibition of human SR cells assessed as cell growth at 10^-8 M incubated for 48 hrs by sulforhodamine B assay; details: read-out: Activity
EKVX = experiment: Growth inhibition of human EKVX cells assessed as cell growth at 10^-8 M incubated for 48 hrs by sulforhodamine B assay; details: read-out: Activity; summary of the method: as §2
T47D [11] = experiment: Growth inhibition of human T47D cells assessed as cell growth at 10^-7 M incubated for 48 hrs by sulforhodamine B assay; details: read-out: Activity
[12] = Growth inhibition of human HCT15 cells assessed as cell growth at 10^-8 M incubated for 48 hrs by sulforhodamine B assay; details: HCT-15, 48 h, read-out: Activity; summary of the method: as §2
U-251 = experiment: Growth inhibition of human U251 cells assessed as cell growth at 10^-6 M incubated for 48 hrs by sulforhodamine B assay; details: U-251, 48 h, read-out: Activity
[13] = Growth inhibition of human OVCAR3 cells assessed as cell growth at 10^-6 M incubated for 48 hrs by sulforhodamine B assay; details: OVCAR-3, 48 h, read-out: Activity
[14] = Growth inhibition of human OVCAR8 cells assessed as cell growth at 10^-6 M incubated for 48 hrs by sulforhodamine B assay; details: OVCAR-8, 48 h, read-out: Activity
T47D [15] = experiment: Growth inhibition of human T47D cells assessed as cell growth at 10^-6 M incubated for 48 hrs by sulforhodamine B assay; details: read-out: Activity
[16] = Growth inhibition of human HCC2998 cells assessed as cell growth at 10^-5 M incubated for 48 hrs by sulforhodamine B assay; details: HCC 2998, 48 h, read-out: Activity; summary of the method: as §2
A549 [17] = experiment: Growth inhibition of human A549/ATCC cells assessed as cell growth at 10 uM incubated for 48 hrs by sulforhodamine B assay; details: A549, 48 h, read-out: Activity; summary of the method: as §3
[18] = Growth inhibition of human COLO205 cells assessed as cell growth at 10 uM incubated for 48 hrs by sulforhodamine B assay; details: COLO 205, 48 h, read-out: Activity
Summary of the method: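 Primary screen at one dose (10 µM) across 60 human cancer cell lines. Readout was growth percent relative to untreated control and time-zero.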

[19] = Growth inhibition of human SF539 cells assessed as cell growth at 10 uM incubated for 48 hrs by sulforhodamine B assay; details: SF-539, 48 h, read-out: Activity
[20] = Growth inhibition of human non-small cell lung cancer cells incubated for 48 hrs by sulforhodamine B assay; details: Cancer cell lines; for CC50: read-out: LC50 (the source's name)
[21] = read-out: LC50 (the source's name)
[22] = read-out: pLC50 (the source's name) (converted)

Structure (SMILES) | growth at 100 µM (MDA-MB-468) [%] | GI50 (A549 [1]; read-out: GI50) [µM] | CC50 (A549 [1]; [21]) [µM] | TGI (A549 [1]; read-out: TGI) [µM] | GI50 (A549 [1]; read-out: pGI50 (converted)) [µM] | CC50 (A549 [1]; [22]) [µM] | TGI (A549 [1]; read-out: pTGI (converted)) [µM] | GI50 ([2]; read-out: GI50) [µM] | LC50 (concentration killing 50% of starting cells) ([2]; read-out: LC50) [µM] | TGI ([2]; read-out: TGI) [µM] | GI50 ([2]; read-out: pGI50 (converted)) [µM] | LC50 (concentration killing 50% of starting cells) ([2]; read-out: pLC50 (converted)) [µM] | TGI ([2]; read-out: pTGI (converted)) [µM] | growth at 0.01 µM (A498 [3]) [%] | growth at 0.1 µM [4] [%] | growth at 10 µM [5] [%] | growth at 100 µM [6] [%] | growth at 100 µM [7] [%] | growth at 100 µM (NCI-H522) [%] | growth at 100 µM [8] [%] | also measured
c1ccc2[nH]c(-c3ccc(Nc4nc(N5CCCCC5)nc(N5CCOCC5)n4)cc3)nc2c1 | -31 | 3.27 | > 100 | 13.2 | 3.24 | > 100 | 13.2 | 1.99 | 9.34 | 4.32 | 2 | 9.33 | 4.37 | 92 | 92 | -4 | -22 | -71 | -29 | -75 | growth at 100 µM [9]: -76%; growth at 0.1 µM (SK-MEL-5): 93%; growth at 10 µM (A498 [10]): -28.6%; growth at 0.01 µM (SR): 95%; growth at 0.01 µM (EKVX): 93%; growth at 0.1 µM (T47D [11]): 94%; growth at 0.01 µM [12]: 95%; growth at 1 µM (U-251): 76%; growth at 1 µM [13]: 96%; growth at 1 µM [14]: 93%; growth at 1 µM (T47D [15]): 90%; growth at 10 µM [16]: 9%; growth at 10 µM (A549 [17]): 13.9%; growth at 10 µM [18]: -61.3%; growth at 10 µM [19]: 7.95%; GI50 [20]: 2.85 µM; TGI [20]: 9.66 µM; CC50 [20]: 9.54 µM
Clc1ccc(-c2nc(Nc3ccc(-c4nc5ccccc5[nH]4)cc3)nc(N3CCOCC3)n2)cc1 | -41 | 0.666 | 5.54 | 2.13 | 0.661 | 5.5 | 2.14 | 1.3 | 5.61 | 2.7 | 1.29 | 5.62 | 2.69 | 94 | 91 | -89 | -45 | -67 | -41 | -34 | growth at 100 µM [9]: -38%; growth at 0.1 µM (SK-MEL-5): 102%; growth at 10 µM (A498 [10]): -81.5%; growth at 0.01 µM (SR): 103%; growth at 0.01 µM (EKVX): 90%; growth at 0.1 µM (T47D [11]): 92%; growth at 0.01 µM [12]: 96%; growth at 1 µM (U-251): -56%; growth at 1 µM [13]: 15%; growth at 1 µM [14]: 57%; growth at 1 µM (T47D [15]): 19%; growth at 10 µM [16]: -57%; growth at 10 µM (A549 [17]): -75.2%; growth at 10 µM [18]: -68.4%; growth at 10 µM [19]: -92.7%; GI50 [20]: 1.15 µM; TGI [20]: 2.59 µM; CC50 [20]: 5.58 µM
